In PMC10287037 (European journal of medicinal chemistry, 2023):
Read-outs that look alike come from different tables or passages of the source.

How the values were obtained:
VL51 cells [1] = assay: p-histone H3 staining of mitotic cells by flow cytometry; format: cell-based, human; conditions: 24 h
In short: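 VL51 lymphoma cells in RPMI-1640 with 20% FBS, penicillin-streptomycin-neomycin and 1% L-glutamine at 37 °C, 5% CO2. Seeded at 2.0×10^5 per well in 6-well plates, then treated 24 h at indicated concentrations. Harvested by centrifugation, fixed in 70% ice-cold ethanol, stained with anti-phospho-histone H3 antibody plus PI, and analysed by flow cytometry as % p-H3-positive (mitotic) cells.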

VL51 cells [2] = assay: Mitochondrial membrane potential; format: cell-based, human; conditions: 24 h, 0.5 and 1.0 μM, VL51, JC-1
In short: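 VL51 lymphoma cells were grown in RPMI-1640 with 20% FBS, pen-strep-neomycin and 1% L-glutamine at 37 °C, 5% CO2. Cells were treated 24 h with test compound diluted from a 10 mM DMSO stock. They were then labelled with JC-1 and analysed by flow cytometry in the FL1 and FL2 channels.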

PBL stimulated with PHA = assay: Cytotoxicity in PHA-stimulated human PBLs; format: cell-based; conditions: 72 h, read-out: IC50 (compound concentration required to inhibit cell growth by 50%)
In short: (§1)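 Healthy-donor human PBLs; non-adherent cells at 5×10^5 cells/mL in growth medium. Proliferating cultures received PHA; resting cultures used the same density without PHA. Graded compound concentrations from 10 mM DMSO stocks. Viability by MTT after 72 h incubation. IC50 is the concentration inhibiting cell growth by 50%.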

[3] = test system: A549, CCRF-CEM and VL51 cells; assay: Apoptosis assay; format: cell-based, human; conditions: 48 h incubation; annexin-V/PI
In short: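 A549, CCRF-CEM and VL51 cultured at 37 °C, 5% CO2; lymphoma line in RPMI-1640 with 20% FBS, pen-strep-neomycin and 1% L-glutamine. Test compound from 10 mM DMSO stock, several concentrations, 48 h. Annexin-V Fluos kit per manufacturer: annexin-V-FITC (FL1) and PI (FL3) by flow cytometry. Apoptotic % = annexin-V+ plus annexin-V/PI double-positive cells; mean ± S.E.M., three independent experiments.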

[4] = test system: PBL not stimulated with PHA; assay: Cytotoxicity in resting human PBLs; format: cell-based; conditions: 72 h, read-out: IC50 (compound concentration required to inhibit cell growth by 50%)
In short: as §1

tubulin = assay: Inhibition of tubulin assembly; format: biochemical; conditions: compared with 3d / CA-4
[5] = test system: VL51 (marginal zone lymphoma, MZL) cells; assay: MTT cell proliferation assay, VL51; format: cell-based; conditions: Homo sapiens, VL51, 72 h, bound stated
[6] = test system: non-Hodgkin lymphoma (NHL) cells HBL1, SU-DHL-10, MINO, VL51; assay: MTT cell proliferation assay, panel of four NHL cell lines; format: cell-based, human; conditions: for reduction in the percentage of cellular proliferation: 1 μM, 72 h incubation, towards each cell line
colon cancer subpanel = assay: NCI five-dose screening, colon cancer subpanel; format: cell-based, human; conditions: for GI50: Homo sapiens
In short: (§2)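 Run by NCI. Prescreen at 10^-5 M across 60 human lines from nine tumour types: leukemia, NSCLC, colon, CNS, melanoma, ovarian, renal, prostate, breast. GI50 is the concentration inhibiting cell growth by 50%. MG_MID is the arithmetic mean GI50 over tested lines; where 50% inhibition was not reached, the highest tested concentration was used.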

leukemia cell lines = assay: NCI five-dose screening, leukemia subpanel; format: cell-based, human; conditions: for GI50: Homo sapiens, read-out: GI50 values (range over subpanel)
In short: as §2

renal cancer subpanel = assay: NCI five-dose screening, renal cancer subpanel; format: cell-based; conditions: Homo sapiens, TK-10, read-out: GI50 (range over subpanel)
In short: as §2

prostate cell lines = assay: NCI five-dose screening, prostate subpanel; format: cell-based; conditions: Homo sapiens, read-out: GI50 values (range over subpanel)
In short: as §2

[7] = test system: tubulin (colchicine site); assay: Inhibition of [3H]colchicine binding to tubulin; conditions: 5 μM inhibitor; 0.5 μM tubulin, 5.0 μM [3H]colchicine

Row | IC50 [5] | Compound | depolarization of the mitochondrial membrane (VL51 cells [2]) | IC50 (PBL stimulated with PHA) | induction of apoptosis [3] | IC50 [4] | reduction in the percentage of cellular proliferation [6] | GI50 (leukemia cell lines) | also measured
1 | – | COc1ccc(Cn2cc3c(c2-c2ccccc2)CCCc2cnoc2-3)cc1 [3d, 8-(4-Methoxybenzyl)-7-phenyl-4,5,6,8-tetrahydropyrrolo[3’,4’:3,4]cyclohepta[1,2-d][1,2]oxazole] | slight depolarization of the mitochondrial membrane | > 10000 nM | induced apoptosis to a lesser extent | > 10000 nM | – | – | increase of mitotic cells (p-histone H3 positive) (VL51 cells [1]): did not observe a significant increase of mitotic cells
2 | – | COc1ccc(Cn2cc3c(c2-c2ccc(OC)cc2)CCCc2cnoc2-3)cc1 [3p, 8-(4-Methoxybenzyl)-7-(4-methoxyphenyl)-4,5,6,8-tetrahydropyrrolo[3’,4’:3,4]cyclohepta[1,2-d][1,2]oxazole] | – | – | – | – | – | – | fold less active on tubulin assembly (tubulin): about 4 fold
3 | < 500 nM | COc1ccc(Cn2cc3c(c2-c2cc(OC)c(OC)c(OC)c2)CCCc2cnoc2-3)cc1 [3u, 8-(4-Methoxybenzyl)-7-(3,4,5-trimethoxyphenyl)-4,5,6,8-tetrahydropyrrolo[3’,4’:3,4]cyclohepta[1,2-d][1,2]oxazole] | depolarization was extensive | > 10000 nM | massive apoptosis in a dose-dependent manner | > 10000 nM | higher than 50% | 350 to 1560 nM | GI50 (colon cancer subpanel; read-out: GI50 values (range over subpanel)): 390 to 1610 nM; calculated MG_MID for subpanel (colon cancer subpanel; colon cancer subpanel): 0.88 µM; calculated MG_MID for subpanel (leukemia cell lines; leukemia subpanel): 0.65 µM
4 | < 500 nM | COc1ccc(Cn2cc3c(c2-c2cc(OC)c(OC)c(OC)c2)CCCc2cnoc2-3)cc1N [3z, 2-Methoxy-5-((7-(3,4,5-trimethoxyphenyl)-5,6-dihydropyrrolo[3’,4’:3,4]cyclohepta[1,2-d]isoxazol-8(4H)-yl)methyl)aniline] | depolarization was extensive | > 10000 nM | massive apoptosis in a dose-dependent manner | > 10000 nM | higher than 50% | 300 to 650 nM | IC50 ([6]; Homo sapiens, 72 h, read-out: IC50 values (range over all four NHL cell lines)): 100 to 500 nM; GI50 (colon cancer subpanel; HCC 2998, read-out: GI50 (range over subpanel)): 380 to 560 nM; GI50 (renal cancer subpanel): 360 to 840 nM; GI50 (prostate cell lines): 430 to 840 nM
5 | – | COc1ccc(/C=C\c2cc(OC)c(OC)c(OC)c2)cc1O [CA-4, combretastatin A-4] | – | – | – | – | – | – | Inhibition of colchicine binding % Inhibition ± SD [7]: 98 ± 2%
